Data set [1] concerns the target Cyclin-dependent kinase 2 (Homo sapiens, UniProt P24941). The data set can be described thus: Inhibition of CDK2 by HTRF assay. The essentials: (§1)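 Enzyme inhibition was run with ATP at its Km for each kinase. Values are averages of at least two determinations.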
(TR-FRET usually uses a lanthanide donor and a delayed reading to cut background.)

Data set [2] can be described thus: Volume of distribution at steady state in Sprague-Dawley rat at 0.5 mg/kg, iv and 2 mg/kg, po. Type of data set: ADME, organism-based. The following applies: in vivo, read-out: Vdss.
Data set [3] can be described thus: Oral bioavailability in Sprague-Dawley rat at 2 mg/kg. In kind it is ADME, organism-based. The settings on record: in vivo.
Data set [4] is described as follows: Clearance in Sprague-Dawley rat at 0.5 mg/kg, iv and 2 mg/kg, po. Type of data set: ADME, organism-based. The following applies: in vivo.
Data set [5] can be described thus: Intrinsic clearance in rat liver microsomes at 1 uM after up to 40 mins. Type of data set: ADME, Microsome. (In general: Liver microsomes are a subcellular fraction often used to study metabolism.)
Data set [6] addresses Vascular endothelial growth factor receptor 2 (Homo sapiens, UniProt P35968). The data set can be described thus: Inhibition of KDR by HTRF assay. The method, boiled down: as §1
Data set [7] addresses Mast/stem cell growth factor receptor Kit (Homo sapiens, UniProt P10721). The data set can be described thus: Inhibition of c-Kit by HTRF assay. The method, boiled down:
as §1

Data set [8] addresses Tyrosine-protein kinase ABL1 (Homo sapiens, UniProt P00519). The data set can be described thus: Inhibition of Abl by HTRF assay. The method, boiled down:
as §1

Data set [9] deals with T1, Aurora kinase B (Homo sapiens, UniProt Q96GD4). The data set can be described thus: Inhibition of aurora B in human HeLa cells assessed as reduction of histone H3 phosphorylation at Ser10 at 0.313 uM after 24 hrs by flow cytometry. For orientation: A flow cytometer gives signals particle by particle.
T1 sequence (Q96GD4 whole entry): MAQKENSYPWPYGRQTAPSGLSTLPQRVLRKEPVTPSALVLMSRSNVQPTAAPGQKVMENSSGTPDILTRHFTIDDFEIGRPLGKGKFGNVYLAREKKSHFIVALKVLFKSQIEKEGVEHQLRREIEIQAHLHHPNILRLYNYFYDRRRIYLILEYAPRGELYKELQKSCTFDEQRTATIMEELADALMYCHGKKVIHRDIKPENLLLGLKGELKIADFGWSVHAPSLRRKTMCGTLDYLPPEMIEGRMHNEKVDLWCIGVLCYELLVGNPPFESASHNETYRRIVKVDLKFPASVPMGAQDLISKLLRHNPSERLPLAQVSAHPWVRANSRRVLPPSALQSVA
Data set [10] has as its system Plasma. Briefly: Fraction unbound in mouse plasma at 10 uM after 6 hrs by ultrafiltration. In kind it is ADME, cell-free.
Data set [11] has as its system Plasma. The data set can be described thus: Drug level in human COLO205 cells xenografted in CD1 mouse plasma at 50 mg/kg, po after 3 to 6 hrs. In kind it is ADME, organism-based, COLO 205. Further details: dose 50 mg/kg, route oral. The following applies: in vivo. The essentials:
(§2)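 COLO 205 xenograft-bearing mice received a single 50 mg/kg oral dose (N = 12 per group). Plasma was sampled at 3, 6 and 24 h (N = 4 per time point) and analyzed for drug concentration. Results are reported as mean ± SD.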

The nature of data set [12]: Protein binding in mouse plasma at 10 uM by ultrafiltration. In kind it is ADME, cell-free. The following applies: read-out: PPB.
For data set [13], the target named is Ribosomal protein S6 kinase alpha-5 (Homo sapiens, UniProt O75582). The data set can be described thus: Inhibition of MSK1 by HTRF assay. The method, boiled down:
as §1

The test system of a further data set is HeLa. Briefly: Induction of morphological changes in human HeLa cells at […] after 48 hrs using DAPI staining by microscopic analysis.
Data set [14] can be described thus: Drug level in human COLO205 cells xenografted in CD1 mouse plasma at 50 mg/kg, po after 24 hrs. On the set-up: dose 50 mg/kg, route oral. In kind it is ADME, organism-based, COLO 205. The essentials:
as §2

For data set [15], the target named is RAC-beta serine/threonine-protein kinase (Homo sapiens, UniProt P31751). The data set can be described thus: Inhibition of PKBbeta by HTRF assay. The essentials:
as §1

Data set [16] has as its target T1, Aurora kinase B. The data set can be described thus: Inhibition of aurora B in human HeLa cells assessed as increase of >= 4N DNA level at 0.313 uM after 24 hrs using Hoechst staining by flow cytometry. In kind it is cell-based. The method, boiled down: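 In the 24 h DNA ploidy assay, HeLa cells were exposed to compound for 24 h. The read-out was accumulation of cells with ≥4N DNA content relative to control. For the single-concentration test, cells were treated at 0.313 μM, and p-histone H3 Ser10 and DNA content (2N/4N/8N) were read by flow cytometry. The ploidy read-out gave an EC50.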

The source made the active and inactive calls. The calls are words filed in the database; no cut-off is given here.

One may read the IC50 as the midpoint of a concentration-inhibition curve. Read a high IC50 as a need for much substance. The term bioavailability denotes the share of a dose that reaches the circulation, judged against a reference dose that is usually intravenous. The low end stands for poor availability, the high end for good availability. The microsomal CLint is the rate of metabolic loss divided by the concentration.

Sequence of Mast/stem cell growth factor receptor Kit (P10721 whole entry): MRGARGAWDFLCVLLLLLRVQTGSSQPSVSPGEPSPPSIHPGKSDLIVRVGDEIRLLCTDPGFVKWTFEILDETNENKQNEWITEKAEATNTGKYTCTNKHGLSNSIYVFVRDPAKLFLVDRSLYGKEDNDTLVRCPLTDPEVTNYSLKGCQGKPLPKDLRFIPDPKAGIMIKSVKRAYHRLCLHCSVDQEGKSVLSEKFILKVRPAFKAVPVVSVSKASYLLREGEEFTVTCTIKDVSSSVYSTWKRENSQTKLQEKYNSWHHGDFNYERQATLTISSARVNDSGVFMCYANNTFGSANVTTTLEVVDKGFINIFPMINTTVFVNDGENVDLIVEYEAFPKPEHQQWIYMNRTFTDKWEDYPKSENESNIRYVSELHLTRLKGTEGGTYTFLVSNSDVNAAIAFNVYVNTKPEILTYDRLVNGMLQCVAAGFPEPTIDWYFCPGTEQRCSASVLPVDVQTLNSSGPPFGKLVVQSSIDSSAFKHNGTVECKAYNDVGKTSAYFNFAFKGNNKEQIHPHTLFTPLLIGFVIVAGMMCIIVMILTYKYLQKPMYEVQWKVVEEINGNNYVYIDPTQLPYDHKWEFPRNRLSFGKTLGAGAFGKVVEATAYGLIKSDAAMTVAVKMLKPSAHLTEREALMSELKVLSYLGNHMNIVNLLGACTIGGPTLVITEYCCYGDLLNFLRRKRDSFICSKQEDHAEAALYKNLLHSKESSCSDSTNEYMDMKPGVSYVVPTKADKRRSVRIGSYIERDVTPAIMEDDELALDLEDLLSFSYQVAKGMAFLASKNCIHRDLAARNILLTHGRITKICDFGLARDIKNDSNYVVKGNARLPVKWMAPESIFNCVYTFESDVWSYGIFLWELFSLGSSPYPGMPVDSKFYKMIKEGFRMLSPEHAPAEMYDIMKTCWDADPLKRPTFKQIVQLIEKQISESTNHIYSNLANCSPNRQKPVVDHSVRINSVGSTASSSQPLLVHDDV
Sequence of Vascular endothelial growth factor receptor 2 (P35968 whole entry): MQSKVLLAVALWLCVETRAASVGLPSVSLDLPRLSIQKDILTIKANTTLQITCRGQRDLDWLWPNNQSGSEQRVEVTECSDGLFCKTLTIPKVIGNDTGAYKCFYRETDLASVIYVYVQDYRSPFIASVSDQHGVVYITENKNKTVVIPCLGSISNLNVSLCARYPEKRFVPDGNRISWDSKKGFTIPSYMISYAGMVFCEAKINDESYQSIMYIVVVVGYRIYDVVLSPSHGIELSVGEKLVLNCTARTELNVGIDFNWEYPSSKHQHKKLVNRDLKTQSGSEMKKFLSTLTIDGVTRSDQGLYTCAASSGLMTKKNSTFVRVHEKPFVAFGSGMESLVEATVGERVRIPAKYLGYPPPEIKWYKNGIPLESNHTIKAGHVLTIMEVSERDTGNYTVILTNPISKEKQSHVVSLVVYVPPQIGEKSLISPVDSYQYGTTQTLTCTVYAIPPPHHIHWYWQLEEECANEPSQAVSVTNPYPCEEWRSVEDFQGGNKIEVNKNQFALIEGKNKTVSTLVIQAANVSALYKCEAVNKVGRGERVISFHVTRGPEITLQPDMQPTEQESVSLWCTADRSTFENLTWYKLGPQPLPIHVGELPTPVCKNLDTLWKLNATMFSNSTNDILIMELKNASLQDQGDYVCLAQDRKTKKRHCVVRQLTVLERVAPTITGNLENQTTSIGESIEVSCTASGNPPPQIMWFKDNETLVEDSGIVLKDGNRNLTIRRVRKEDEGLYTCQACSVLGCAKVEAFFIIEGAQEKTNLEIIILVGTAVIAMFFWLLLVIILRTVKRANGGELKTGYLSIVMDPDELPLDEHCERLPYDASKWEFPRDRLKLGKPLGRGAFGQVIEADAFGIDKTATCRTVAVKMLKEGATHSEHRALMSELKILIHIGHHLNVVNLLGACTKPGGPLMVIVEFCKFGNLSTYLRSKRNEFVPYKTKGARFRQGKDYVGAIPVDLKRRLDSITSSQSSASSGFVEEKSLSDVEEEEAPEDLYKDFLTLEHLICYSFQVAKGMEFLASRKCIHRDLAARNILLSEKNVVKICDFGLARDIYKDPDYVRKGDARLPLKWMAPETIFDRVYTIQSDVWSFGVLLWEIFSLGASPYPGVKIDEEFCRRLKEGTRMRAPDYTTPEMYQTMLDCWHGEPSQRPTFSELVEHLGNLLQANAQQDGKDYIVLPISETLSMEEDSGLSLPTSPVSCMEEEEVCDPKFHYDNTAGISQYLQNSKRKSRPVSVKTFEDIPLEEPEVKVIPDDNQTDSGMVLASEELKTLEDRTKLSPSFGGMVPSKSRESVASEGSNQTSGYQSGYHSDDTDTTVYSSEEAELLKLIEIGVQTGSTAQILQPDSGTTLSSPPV
Sequence of Ribosomal protein S6 kinase alpha-5 (O75582 whole entry): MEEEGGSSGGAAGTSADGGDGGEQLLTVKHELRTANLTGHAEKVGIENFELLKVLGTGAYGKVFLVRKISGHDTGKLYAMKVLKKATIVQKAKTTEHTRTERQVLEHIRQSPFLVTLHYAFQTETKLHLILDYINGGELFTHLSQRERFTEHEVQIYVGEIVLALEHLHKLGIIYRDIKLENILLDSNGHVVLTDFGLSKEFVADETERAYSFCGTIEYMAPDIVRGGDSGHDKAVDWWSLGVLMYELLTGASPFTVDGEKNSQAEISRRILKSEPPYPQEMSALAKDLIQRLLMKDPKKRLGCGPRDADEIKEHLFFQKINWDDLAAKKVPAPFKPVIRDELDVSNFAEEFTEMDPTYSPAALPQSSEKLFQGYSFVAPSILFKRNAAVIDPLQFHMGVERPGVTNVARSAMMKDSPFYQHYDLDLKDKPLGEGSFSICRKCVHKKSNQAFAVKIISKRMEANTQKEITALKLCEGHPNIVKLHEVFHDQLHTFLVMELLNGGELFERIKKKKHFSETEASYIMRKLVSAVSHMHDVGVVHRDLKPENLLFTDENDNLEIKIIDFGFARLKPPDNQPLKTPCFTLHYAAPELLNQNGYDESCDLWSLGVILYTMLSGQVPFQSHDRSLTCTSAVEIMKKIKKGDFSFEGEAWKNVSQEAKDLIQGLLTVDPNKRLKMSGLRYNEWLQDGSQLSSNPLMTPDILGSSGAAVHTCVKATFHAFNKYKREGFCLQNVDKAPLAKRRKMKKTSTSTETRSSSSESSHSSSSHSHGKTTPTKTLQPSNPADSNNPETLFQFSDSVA
Sequence of RAC-beta serine/threonine-protein kinase (P31751 whole entry): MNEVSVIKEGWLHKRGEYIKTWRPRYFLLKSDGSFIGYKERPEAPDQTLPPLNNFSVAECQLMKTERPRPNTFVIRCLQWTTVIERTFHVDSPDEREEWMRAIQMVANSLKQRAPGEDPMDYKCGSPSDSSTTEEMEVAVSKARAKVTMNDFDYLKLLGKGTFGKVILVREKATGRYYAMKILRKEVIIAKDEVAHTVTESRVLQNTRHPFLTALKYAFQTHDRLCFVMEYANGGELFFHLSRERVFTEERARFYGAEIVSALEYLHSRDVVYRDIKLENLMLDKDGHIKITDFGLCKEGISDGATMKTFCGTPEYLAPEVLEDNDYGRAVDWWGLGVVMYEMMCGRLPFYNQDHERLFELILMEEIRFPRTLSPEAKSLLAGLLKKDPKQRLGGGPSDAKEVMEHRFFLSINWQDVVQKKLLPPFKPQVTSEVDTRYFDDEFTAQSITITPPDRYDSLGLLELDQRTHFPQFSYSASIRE
Sequence of Tyrosine-protein kinase ABL1 (P00519 whole entry): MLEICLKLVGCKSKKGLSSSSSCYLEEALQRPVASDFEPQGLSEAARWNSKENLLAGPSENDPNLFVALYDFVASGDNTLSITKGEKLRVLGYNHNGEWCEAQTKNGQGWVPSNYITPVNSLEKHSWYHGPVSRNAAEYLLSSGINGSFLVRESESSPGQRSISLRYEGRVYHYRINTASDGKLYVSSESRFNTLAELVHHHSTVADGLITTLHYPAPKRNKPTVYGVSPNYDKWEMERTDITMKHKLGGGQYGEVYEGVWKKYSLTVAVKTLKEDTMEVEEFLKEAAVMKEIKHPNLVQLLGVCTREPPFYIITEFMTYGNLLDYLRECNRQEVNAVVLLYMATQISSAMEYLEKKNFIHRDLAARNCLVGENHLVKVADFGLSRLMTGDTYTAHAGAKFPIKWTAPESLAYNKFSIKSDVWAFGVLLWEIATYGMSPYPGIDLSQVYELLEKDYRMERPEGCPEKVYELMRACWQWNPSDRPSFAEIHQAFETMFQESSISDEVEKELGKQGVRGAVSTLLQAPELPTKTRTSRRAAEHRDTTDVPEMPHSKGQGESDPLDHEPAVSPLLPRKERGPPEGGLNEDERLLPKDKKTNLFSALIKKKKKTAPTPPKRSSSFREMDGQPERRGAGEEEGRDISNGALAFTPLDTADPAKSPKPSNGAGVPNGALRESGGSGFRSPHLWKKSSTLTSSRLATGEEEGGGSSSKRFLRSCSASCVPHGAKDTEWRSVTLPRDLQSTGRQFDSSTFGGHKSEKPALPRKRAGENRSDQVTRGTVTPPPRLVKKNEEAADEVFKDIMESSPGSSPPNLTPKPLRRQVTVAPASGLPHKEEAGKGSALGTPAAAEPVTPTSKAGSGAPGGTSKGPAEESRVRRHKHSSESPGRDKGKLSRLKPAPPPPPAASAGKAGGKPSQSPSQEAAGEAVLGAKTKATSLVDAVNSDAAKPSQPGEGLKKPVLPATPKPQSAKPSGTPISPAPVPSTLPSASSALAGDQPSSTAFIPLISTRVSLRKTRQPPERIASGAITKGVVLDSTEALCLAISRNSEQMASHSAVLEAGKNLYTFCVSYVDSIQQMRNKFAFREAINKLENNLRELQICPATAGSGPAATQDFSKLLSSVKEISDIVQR

In turn, `CNc1nccc(-c2cccnc2Oc2ccc(NC(=O)c3ccccc3Nc3ccccc3)cc2)n1` gave a half-inhibitory concentration (IC50) in data set [1] of more than 1000 nM. Moreover, in data set [2], the Vd worked out at 4.8 L/kg. In data set [3], the bioavailability was less than 1%. The clearance in data set [4] was 60 mL/min/kg. Also, the microsomal CLint at 1 µM in data set [5] was 663 µL/min/mg.

For `CNc1nccc(-c2cccnc2Oc2ccc(NC(=O)c3cccc(C(F)(F)F)c3)cc2C)n1`, the IC50 in [6] came to 3270 nM; in data set [7] it was 1350 nM; in data set [8], 503 nM.

In the case of `CNc1nccc(-c2cccnc2Oc2ccc(Nc3nnc(-c4ccc(F)cc4)c4ccccc34)cc2)n1`, the result at Aurora kinase B [9], with HeLa and at Aurora kinase B [16] was Active. The compound further returned an unbound concentration with Plasma [10] of less than 20 ng/mL. Besides, the Cp entry in the data set on Plasma [11] was “>= 20000 ng/ml”. In addition, the fraction unbound at 10 µM in data set [12] is less than 0.001. The IC50 in data set [13] and in data set [15] was more than 25000 nM in each case. This compound also returned a concentration at 24 h in data set [14] of 2460 ng/mL.

The values above are taken from ChEMBL document CHEMBL1240487, “Discovery of a potent, selective, and orally bioavailable pyridinyl-pyrimidine phthalazine aurora kinase inhibitor” (J Med Chem, 2010).
